Compound activity from PubChem BioAssay.
Runt-SMMHC FRET – blocks binding of human RUNX1 Runt domain to CBFb-SMMHC; Q01196+Q13951; AID 1434; actives 0.74% (n = 220,000); Cerulean-Runt/Venus-CBFb-SMMHC FRET ratio 530/480, 1 h; inhibition, % at 20 µM;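 active = mean inhibition across duplicate retests at 20 µM reaching about 50%, limit read from the data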;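 also: 0% = DMSO wells and 100% = wells with excess untagged CBFb-SMMHC; inhibitors lower the FRET ratio by blocking Runt binding to CBFb-SMMHC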
Target sequence (Q01196 whole entry, looked up, the tested form may be a part): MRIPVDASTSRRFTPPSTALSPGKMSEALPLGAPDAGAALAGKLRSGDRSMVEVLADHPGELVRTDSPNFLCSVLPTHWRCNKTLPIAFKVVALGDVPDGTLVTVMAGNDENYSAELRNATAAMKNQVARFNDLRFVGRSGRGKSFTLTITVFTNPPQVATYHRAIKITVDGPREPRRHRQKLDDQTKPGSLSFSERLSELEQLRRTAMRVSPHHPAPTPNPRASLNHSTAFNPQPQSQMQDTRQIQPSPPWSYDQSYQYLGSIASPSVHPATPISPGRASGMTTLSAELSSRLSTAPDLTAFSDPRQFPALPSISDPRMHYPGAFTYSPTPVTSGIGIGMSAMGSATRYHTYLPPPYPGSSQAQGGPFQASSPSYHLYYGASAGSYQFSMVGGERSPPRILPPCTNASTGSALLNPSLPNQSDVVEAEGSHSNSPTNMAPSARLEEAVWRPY
Target sequence (Q13951 whole entry, looked up, the tested form may be a part): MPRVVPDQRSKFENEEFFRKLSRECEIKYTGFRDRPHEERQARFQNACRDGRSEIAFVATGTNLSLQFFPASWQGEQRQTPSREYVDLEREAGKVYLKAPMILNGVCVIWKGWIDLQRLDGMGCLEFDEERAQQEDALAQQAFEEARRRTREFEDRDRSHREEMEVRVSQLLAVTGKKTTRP
Hck Nef HTS – human Hck-Nef kinase inhibition. P08631. Recombinant Hck-YEEI plus Nef, Z-Lyte FRET kinase assay. inhibition, % at 20 µM. actives 0.68% (n = 220,000);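 active = Hck-Nef kinase inhibition above about 50%, limit read from the data; inactive = inhibition below that limit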;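 also: 0% = DMSO with Hck plus Nef and 100% = Hck alone without Nef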
RanGTP-Impb inh – disruptors of Ran-importin-beta complex formation – biochemical, FRET, CFP-Ran, YFP-importin-beta, homogeneous, primary screen. cell-free CFP-Ran/YFP-importin-beta FRET ratio. inhibition, % (no concentration beside the values). actives 1.1% (n = 300,000);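 active = more than half of the replicate wells show a fall in the fluorescence ratio signal beyond about 16%, limit read from the data, passing the limit was not always enough; inconclusive = exactly half of the replicate wells pass the set limit; inactive = fewer than half of replicates pass the limit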;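 also: 0% = DMSO wells and 100% = Ran loaded with GDP instead of GTP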
p97 ATPase inh – inhibitors of human p97 ATPase | actives 0.42% (n = 220,000) | P55072 | inhibition, % at 8 µM | AID 1481 | recombinant p97 ATPase, Kinase-Glo ATP luminescence, 3 h; in the data active = inhibition above about 15%;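 also: 0% = DMSO vehicle and 100% = wells lacking enzyme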
Runt-CBFb FRET – Runt domain-CBFb interaction inhibition; inhibition, % at 20 µM; actives 0.46% (n = 220,000); AID 1496; Cerulean-Runt/Venus-CBFb FRET ratio 530/480, 1 h;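 active = inhibition over about 50% at 20 µM in the single-dose screen, limit read from the data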;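 also: 0% = DMSO wells and 100% = excess unlabeled CBFb competitor control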
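Assay system: Cerulean-Runt domain / Medium: Tris 50 mM pH 7.5, KCl, K2SO4, 0.01% BSA / Timing: protein complex preformed 1 h, compound exposure 1 h, room temperature, dark / Measured by: FRET, excitation 422 nm, emission at 530 and 480 nm / Evaluation: loss of energy transfer signal / Control set: 5 µM unlabeled CBFb as full-inhibition high control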
TbHK1 inh – T. brucei hexokinase 1 inhibition; recombinant TbHK1, G6PDH-coupled NADH A340; actives 0.11% (n = 220,000); inhibition, % at 10 µM;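 active = inhibition of 50% or more in the single-dose primary screen; inactive = inhibition below 50%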
p97 confirm – human p97 ATPase inhibition, confirmation | shares compounds with p97 ATPase inh | recombinant p97 ATPase, Kinase-Glo ATP luminescence | inhibition, % at 8 µM | actives 44% (n = 760) | AID 1517;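 active = percent inhibition of p97 ATPase above a set limit, the primary screen's mean plus 3 SD, cut at about 15% in these data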;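 also: 0% = DMSO wells and 100% = wells lacking p97 protein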
Active calls of the source: *; ? = inconclusive; . = not tested or not shown. An excerpt weighted towards active compounds, which were near 2.1% of everything screened.

SMILES	Runt-SMMHC FRET	Hck Nef HTS	RanGTP-Impb inh	p97 ATPase inh	Runt-CBFb FRET	TbHK1 inh	p97 confirm
C=C1c2cccc(O)c2C(O)=C2C(=O)[C@]3(O)C(O)=C(C(N)=O)C(=O)[C@@H](N(C)C)[C@@H]3[C@@H](O)[C@H]12	-9	-54	-6	63*	24	-31	8
COc1ccc(C(=O)/C=C(/C)N(C)C)cc1	-1	0	-1	-1	-2	-9	.
Cc1ccc(S(=O)(=O)c2cc3ccccc3oc2=O)cc1	-26	-1	?	2	-6	-5	.
N=C1/C(=C\c2ccc(SCc3ccco3)o2)C(=O)N=C2SC=NN12	7	0	5	18*	22	-3	16*
C#CCOCCOCCOCCNc1nc(N2CCN(C(=O)C(Cc3ccc(O)cc3)n3cc(C(N)CC(C)C)nn3)CC2)nc(N2CCN(C(=O)C(Cc3cc4ccccc4[nH]3)n3cc(C(N)Cc4ccc(O)cc4)nn3)CC2)n1 (stereo unspecified)	9	5	3	19*	3	15	20*
CCOc1ccc(S(=O)(=O)n2cc(F)c(=O)[nH]c2=O)cc1	-4	33	3	2	2	0	.
[C-]#[N+][C@H](O[C@@H]1O[C@H](CO)[C@@H](O)[C@H](O)[C@H]1O)c1ccccc1	.	.	-4	.	.	.	.
C(=N\Nc1nc2ccccc2[nH]1)/c1cccc2cccnc12	-4	-4	-2	20*	2	-11	3
CC(C)(C)C(=O)Nc1ccc(S(=O)(=O)Nc2nccs2)cc1	.	.	-2	.	.	.	.
COc1ccc(Cl)cc1NC(=O)C/C(C)=N/NC(=O)Cc1ccccc1	2	16	3	15*	-3	-6	6
Oc1ccc(/C=N/Nc2ccnc3cc(Cl)ccc23)cc1O	0	39	-4	33*	0	-5	41*
COc1ccc(CNc2ncnc3c2[nH]c2ccccc23)cc1	2	12	?	16*	-1	-21	20*
CC1=NN(c2ccc(Cl)c(C(=O)O)c2)C(=O)C1	-1	4	6	34*	2	19	6
CCOc1cc(/C=C2\C(=O)N(CCC#N)N=C2C)ccc1OCC(N)=O	-4	28	-1	17*	-1	-3	6
N#Cc1c(N(CCO)CCO)nc(N)c2c(N)nc3c(c12)CC(=O)N3CC1CCCO1 (stereo unspecified)	-4	-61	?	26*	7	-26	4
O=C(Oc1cccc(Nc2ncnc3ccccc23)c1)c1ccccc1Cl	5	31	-6	16*	-2	-6	25*
Cc1cc(N=Cc2c(O)n(-c3ccc4c(c3)OCO4)c(=O)c3ccccc23)ccn1	9	-2	-1	1	10	-10	.
COc1ccc(OCC(=O)Nc2nc3ccccc3[nH]2)cc1	1	-1	?	-1	1	-13	.
Cc1cc(/C=C2\NC(=O)NC2=O)c(C)n1-c1ccc(N2CCOCC2)cc1	-8	35	1	17*	2	-43	9
COc1ccccc1CNC(=O)[C@H](Cc1c[nH]c2ccccc12)NC(=O)[C@@H]1Cc2ccccc2CN1	.	.	-2	.	.	.	.
Cc1cc(C2=NNC(=NCCc3ccccc3)SC2)c(C)n1-c1c(C)n(C)n(-c2ccccc2)c1=O	-10	22	-1	16*	4	-37	7
CSc1nsc2nc(=O)c(/C=C3\C(C)=Nc4ccccc43)c(N)n12	14	-42	8	21*	-1	-6	38*
Oc1ccc(/C=N\Nc2cc(N3CCOCC3)nc(N3CCOCC3)n2)c(O)c1	-4	-2	4	11	-1	-49	.
Cc1cc(=O)[nH]c2ccc(Cl)cc12	-5	-2	-1	16*	-1	-13	3
COc1ccccc1N1CCN(C(=O)c2ccc3nc[nH]c3c2)CC1	-4	1	0	0	2	-4	.
SMILES	Runt-SMMHC FRET	Hck Nef HTS	RanGTP-Impb inh	p97 ATPase inh	Runt-CBFb FRET	TbHK1 inh	p97 confirm
COc1ccc2c(C(=O)CCl)c[nH]c2c1	-4	28	9	36*	-1	-22	43*
COc1ccc(CCNC(=O)C(=O)NCCCN2CCOCC2)cc1	0	-21	1	0	2	5	.
Cc1ccnc(NC(=O)c2cccc(S(=O)(=O)N3CCN(c4ccc(F)cc4)CC3)c2)c1	.	.	1	.	.	.	.
Nc1cccc2c1C(=O)N(C(=O)/C=C/c1cccc(Br)c1)C2=O	84*	-60	34*	17*	-49	-11	19*
COc1ccc2nc(SCC(=O)c3ccco3)[nH]c2c1	4	1	?	3	0	2	.
NC(=O)C(=CNc1nc(-c2ccc(Cl)c(Cl)c2)cs1)C(N)=O	16	2	.	26*	23	1	19*
O=C(Nc1ccc(F)cc1)C(=O)c1c(O)[nH]c2ccc([N+](=O)[O-])cc12	0	16	0	11	5	-41	.
O=C(CSc1ccc2nnc(-c3cccnc3)n2n1)Nc1ccccc1C(F)(F)F	.	.	3	.	.	.	.
O=[S@]1Oc2ccccc2-c2ccccc21	.	.	0	.	.	.	.
S=c1[nH]nc(C2CC2)n1Cc1ccccc1	7	-29	0	50*	7	9	9
C=C(C)CN(CC)c1nc(N)c2c(N)nc3c(c2c1C#N)CC(=O)N3C12CC3CC(CC(C3)C1)C2	-1	12	6	3	-1	-13	.
N#Cc1c(-c2cccs2)cc(-c2cccs2)[nH]c1=O	80*	109*	45*	16*	86*	-18	15*
Cc1cc(/C=C(/C#N)c2nc3ccccc3[nH]2)c(C)n1-c1cc(C(=O)O)cc(C(=O)O)c1	-18	38	.	17*	2	-22	14
CC(C)CC(=O)NC(Nc1ccccc1F)C(Cl)(Cl)Cl (stereo unspecified)	2	-1	-1	3	-2	4	.
O=C(Nc1ccc([N+](=O)[O-])cc1)Nc1ccc(OC(F)F)c(Cl)c1	3	0	.	0	-3	-13	.
CCOC(=O)CSc1nc(C2CC2)cc(-c2ccc(Cl)cc2)c1C#N	-3	4	-3	-3	1	-17	.
c1ccc(Cn2nnc3c(N4CCCCCC4)ncnc32)cc1	-1	17	3	20*	0	-4	1
CN=C(N)NC(=O)Nc1c(C)cccc1C	2	0	-4	15*	10	-5	7
CCCCCCCCNC(=O)/C(C#N)=C/c1ccc(SC)cc1	1	8	4	4	-11	-11	.
CC(=O)CN1Cc2ccccc2/C1=N\C(=O)Nc1ccccc1	-1	0	2	-2	-1	3	.
Fc1ccccc1-c1nc(NCc2ccccc2)c2ccccc2n1	2	6	0	30*	1	-1	40*
